# The entries come from a sample that favours hits as a whole.
# S100A4 MyoIIA = blocks human S100A4 binding to myosin IIA peptide; P26447; S100A4/TAMRA-MyoIIA peptide fluorescence polarization; inhibition, % at 10.7 µM; 360,000 compounds, 0.14% hits;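 active = mean inhibition of at least 70% across replicates, with every replicate also reaching that level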
#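 Material: S100A4 monomer (human). Medium: Calcium-containing HEPES buffer, pH 7.2. Probe or stimulus: labelled myosin peptide probe, 5 nM. Compound dosing: one concentration per compound. Timing: polarization read 5 min after assay mix addition, stable 5–60 min. Benchmarks: DMSO as neutral control, TFP as positive control.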
# ERAP1 inh = blocks human ERAP1 aminopeptidase activity; recombinant ERAP1, Leu-AMC fluorescence, 60 min; 340,000 compounds, 0.15% hits; Q9NZ08; inhibition, % at 10.7 µM;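 active = mean replicate inhibition of at least 30%, or all replicates individually reaching that 30% level; inactive = mean below 30% and not every replicate reaching it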;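 note: 0% = neutral control wells and 100% = L-leucinethiol positive control wells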
# FGF22 binding = FGF22 (human) thermal shift binding | Q9HCT0 | recombinant FGF22 thermal shift, SYPRO orange fluorescence; percent of sucrose octasulfate shift, DMSO zero | activity (Tm shift, normalised), % at 9.99 µM | 340,000 compounds, 1.5% hits | AID 651658;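 active = mean Tm shift, scaled 0 neutral to 100 positive control, at about 1.3% or above, every replicate too, limit read from the data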
# ERp5 inh = ERp5 (human) disulfide isomerase inhibition | 350,000 compounds, 0.05% hits | inhibition, % at 9.99 µM | ERp5 insulin aggregation, absorbance 650 nm, 90 min | Q15084;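 active = mean replicate inhibition above about 25%, with every replicate also reaching it, limit read from the data, passing the limit was not always enough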
# PDI inh = inhibitors of human protein disulfide isomerase; PDI insulin aggregation turbidity, A650, 90 min; AID 588391; 350,000 compounds, 0.052% hits; P07237; inhibition, % at 10 µM;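 active = mean inhibition across replicates of 30% or more, whatever share of single replicates reach that level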
# Numbers without * were called inactive; ? = inconclusive; . = not tested or not shown.
SMILES,S100A4 MyoIIA,ERAP1 inh,FGF22 binding,ERp5 inh,PDI inh
CSc1nc(O)c(C(c2ccccc2)c2c(O)nc(SC)[nH]c2=O)c(=O)[nH]1,1,-2,0,-2,2
Cc1cc(C)n2c(Nc3ccc4c(c3)OCCO4)c(-c3ccccn3)nc2n1,-7,54*,0,0,.
Cc1ccc(S(=O)(=O)Nc2ccc3c(c2)CC(=O)N([C@@H](C)CO)C[C@@H](C)[C@H](CN(C)C(=O)Nc2ccccc2)O3)cc1,-2,2,0,3,.
CC1=NN(c2ccc(C)c(C)c2)C(=O)/C1=C\C=C\c1ccc([N+](=O)[O-])o1,-4,4,43*,2,-5
O=C(Nc1ccccc1F)C1CCN(C(=O)NCc2ccccc2)CC1,-1,-3,0,3,4
OC(CCN1CCC2(CC1)OCCO2)C(F)(F)F (configuration not stated),0,3,43*,0,-3
Cc1noc(C)c1C(=O)N1CCC1(C)C(=O)NS(=O)(=O)Cc1cccc(Cl)c1 (configuration not stated),1,6,44*,-1,-7
CS(=O)(=O)N(CC(=O)Nc1ccccc1C(=O)N1CCCC1)c1cccc([N+](=O)[O-])c1,0,-3,0,-1,8
COc1ccc(OCC(=O)NNC(=O)c2cccc(S(=O)(=O)N(C)C)c2)cc1,.,.,.,.,0
Cc1ccc(N/C=C2\CCCCC2=O)nc1,-2,-1,43*,2,1
COc1ccc(CN2CC(C(=O)NCC3CCCO3)CC2=O)cc1 (configuration not stated),.,.,.,.,3
O=C1N/C(=N/O)S/C1=C/c1cccc([N+](=O)[O-])c1,-21,-1,44*,3,22
O=[N+]([O-])c1cc(C=Nc2ccc3ccccc3c2)ccc1Br,-7,5,0,?,5
Cc1cccc(C(=O)OC(C)C(=O)NC(=O)NC2CCCCC2)c1O (configuration not stated),.,.,.,.,-11
COc1ccc(C2NC(Cc3ccccc3)(C(=O)O)C3C(=O)N(c4ccccc4OC)C(=O)C23)cc1 (configuration not stated),4,3,43*,0,0
CCOc1cccc(C(=O)NC(=S)Nc2ccc(Cl)cc2C(=O)O)c1,5,0,43*,0,2
CS/C(=C/[N+](=O)[O-])Nc1cccc2c1C(C)CC2(C)C (configuration not stated),-14,0,44*,-1,0
O=C(Nc1nccs1)c1ccc[nH]c1=O,-9,1,0,-2,17
CO/N=C/C(=N\Nc1cc(OC)cc(OC)c1)C(=O)c1ccccc1,-2,-2,0,-6,-5
CCCCSc1nnc([C@H](CC(C)C)NC(=O)OC(C)(C)C)o1,.,.,.,.,2
CC(=O)Oc1ccc(C2=Cc3ccc(OC(C)=O)cc3OC2C)cc1 (configuration not stated),4,3,43*,-2,-9
CCNC(=O)Cn1c(=O)c2c(ncn2Cc2ccccc2)n(Cc2ccccc2)c1=O,8,-1,0,4,-3
COc1ccc(/C=C/C2=NN(Cc3ccccc3)C(=O)CC2)cc1,-3,-3,43*,?,4
C=CCN1C(=O)c2ccc(C(=O)NCC(c3ccccc3)N(C)C)cc2C1=O (configuration not stated),-6,-1,0,-13,2
CCCN1[C@@H]2Cn3c(ccc(-c4cccnc4)c3=O)[C@H]1[C@@H](C(=O)NCCc1cn(C)cn1)[C@@H]2CO,1,31*,0,-4,.
SMILES,S100A4 MyoIIA,ERAP1 inh,FGF22 binding,ERp5 inh,PDI inh
Cc1nc2cc(NC(=O)CS(=O)(=O)c3ccccc3)ccc2s1,-1,-3,0,-4,9
CCOc1ccc(CN2CCN(Cc3nc(C(C)C)cs3)CC2CCO)cc1 (configuration not stated),0,5,43*,0,.
Cc1ccc(C(=O)NCCc2nnc3ccc(SCC(=O)Nc4cc(C)on4)nn23)cc1,-1,4,0,-1,-2
Cc1ccc(S(=O)(=O)/N=S(/c2ccccc2)C(C)C)cc1 (configuration not stated),-3,46*,0,3,-2
NC(=O)NC(CC(=O)NCCc1ccccn1)c1ccccc1Cl (configuration not stated),-3,0,0,-3,-1
Cc1cccc(NC(=O)NNC(=O)c2ccc3ccccc3c2)c1,3,2,0,1,-4
Cc1ccc(N2CC(C(=O)Nc3ccncc3)CC2=O)cc1 (configuration not stated),.,.,.,.,11
O=C(CN1CCc2ccccc2C1)NC1CCCC1,-3,-2,43*,-6,-10
COc1cc2c3nnc(-c4ccccc4)c-3cn(Cc3ccc(F)cc3)c2cc1OC,-3,-25,44*,3,-24
CCCCCC1(C)NC(=S)N(c2ccccc2)N1 (configuration not stated),-4,7,44*,0,1
CCCCCCCCCCC(C(=O)O)C1(C(=O)O)CCC(=O)O1 (configuration not stated),-3,38*,0,0,.
O=C(NC1CCCCC1)C(c1ccccc1)n1c(=O)c(-c2cc3ccccc3[nH]2)nc2ccccc21 (configuration not stated),0,-1,35*,4,.
CCNC(=O)[C@@H]1[C@@H](CO)[C@@H]2Cn3c(ccc(-c4cccc(F)c4)c3=O)[C@@H]2N1C(C)=O,12,2,.,11,.
O=C(CNC(=O)c1ccccc1Br)N/N=C/c1cc(Br)ccc1O,0,-1,44*,3,5
C/C=C/C(=O)OCC(=O)Nc1ccc(OC)c(Cl)c1,.,.,.,.,-3
CN(C)CCCNC(=O)c1ccc(Oc2ccccc2)cc1,-4,-1,44*,1,6
COc1ccc(N=Cc2c(C)[nH][nH]c2=O)cc1,-10,4,43*,-2,3
CC(C)(C)C(=O)Nc1nc2c(s1)CN(Cc1ccccc1)CC2,-10,-4,43*,1,10
C=CCn1c(SCC(=O)Nc2cc(C)on2)nnc1C1COc2ccccc2O1 (configuration not stated),2,4,0,-7,7
COc1ccc(CC(=O)OC(C)CN2CCCCC2)cc1 (configuration not stated),29,-1,43*,0,-2
COc1ccc(NC(=O)c2sc3nc(C)nc(N4CCOCC4)c3c2C)c(OC)c1,2,.,0,1,4
CN1CCCN(Cc2nc(-c3cccc(C(F)(F)F)c3)no2)CC1,-6,0,43*,1,0
Cc1ccc(-c2nnc(SCC(=O)NC3CCCC3)n2N)cc1,2,3,44*,1,-2
CC(C)C#Cc1ccc2c(c1)O[C@@H](CN(C)C(=O)C1CC1)[C@@H](C)CN([C@@H](C)CO)S2(=O)=O,-5,1,0,61*,.
